Measurements as given in ChEMBL document CHEMBL1149611, “Anti-malarial activity of N6-modified purine analogues” (Bioorg Med Chem, 2007).

Experiments:
[1] = Selectivity index, ratio of CC50 for human KB cells to IC50 for Plasmodium falciparum VS1; format: functional
[2] = test system: KB; test: Cytotoxicity against human KB cells; format: functional
[3] = test system: Plasmodium falciparum; test: Antimalarial activity against drug-sensitive Plasmodium falciparum 3D7 after 24 hrs; format: functional, organism-based; conditions: 3D7, 24 h
Method in brief: (§1)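 [³H]hypoxanthine incorporation assay. Compounds dissolved in DMSO and serially diluted in assay medium, final DMSO ≤0.01%. P. falciparum culture at 0.5% parasitaemia (65-75% ring stage), 2.5% haematocrit. Incubated 24 h at 37 °C in 5% CO₂, then [³H]hypoxanthine (0.1 µCi/well) added for a further 24 h. Incorporated radioactivity counted by scintillation. IC50 obtained by curve fitting. Chloroquine diphosphate used as standard.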

[4] = test system: Plasmodium falciparum; test: Antimalarial activity against chloroquine, pyrimethamine and cycloguanil-resistant Plasmodium falciparum VS1 after 24 hrs; format: functional, organism-based; conditions: VS1, 24 h; method in brief: as §1
[5] = test system: Plasmodium falciparum; test: Antimalarial activity against chloroquine,pyrimethamine-resistant Plasmodium falciparum K1 after 24 hrs; format: functional, organism-based; conditions: K1, 24 h; method in brief: as §1
[6] = Selectivity index, ratio of CC50 for human KB cells to IC50 for Plasmodium falciparum K1; format: functional
[7] = Selectivity index, ratio of CC50 for human KB cells to IC50 for Plasmodium falciparum 3D7; format: functional
[8] = test system: Plasmodium berghei; test: Antiparasitemia activity against Plasmodium berghei infected mice (Mus musculus) at 30 mg/kg peroral dose for 4 days; format: functional; conditions: route oral
Method in brief: (§2)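 Peters' suppressive test: 20 g male CD-1 mice were infected iv with 2×10^6 P. berghei AS-parasitized erythrocytes. Compound was dosed orally, 0.2 mL, in standard suspending formula (0.5% Na carboxymethylcellulose, 0.5% benzyl alcohol, 0.4% Tween 80, 0.9% NaCl) at 2 h and on days 1–4 post-infection. Parasitaemia was read microscopically from Giemsa films on day 5 as % inhibition relative to the untreated group's arithmetic mean.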

[9] = test system: Plasmodium berghei; test: Antiparasitemia activity against Plasmodium berghei infected mice (Mus musculus) at 30 mg/kg subcutaneous dose for 4 days; format: functional
Method in brief: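 Male CD-1 outbred mice (20 g), infected intravenously with 2×10^6 P. berghei AS parasitized red cells, received subcutaneous 0.2 mL doses in 10% DMSO/0.05% Tween 80 in water at 2 h (day 0) and on days 1, 2, 3 and 4. Day-5 Giemsa blood smears were counted microscopically, and mean group parasitaemia was expressed as % inhibition versus untreated mice.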

[10] = test system: Plasmodium berghei; test: Antiparasitemia activity against Plasmodium berghei infected mice (Mus musculus) at 100 mg/kg intravenous dose for 4 days; format: functional
Method in brief: (§3)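 CD-1 outbred male mice (20 g) were infected intravenously with 2×10^6 P. berghei AS parasitized red cells. Drug in 5% dextrose was given iv, 0.2 mL, at 2 h (day 0) and on days 1, 2, 3 and 4 post-infection. Day-5 Giemsa-stained blood films were counted, and results were expressed as % inhibition of mean group parasitaemia versus the untreated group.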

[11] = test system: Plasmodium berghei; test: Antiparasitemia activity against Plasmodium berghei infected mice (Mus musculus) at 100 mg/kg peroral dose for 4 days; format: functional; conditions: route oral; method in brief: as §2
[12] = test system: Plasmodium berghei; test: Antiparasitemia activity against Plasmodium berghei infected mice (Mus musculus) at 10 mg/kg intravenous dose for 4 days; format: functional; method in brief: as §3

| Structure (SMILES) | Ratio CC50/IC50 [1] | CC50 [2] | IC50 [3] | IC50 [4] | IC50 [5] | Ratio CC50/IC50 [6] | Ratio CC50/IC50 [7] | Activity [8] | Activity [9] | Activity [10] | Activity [11] | Activity [12] |
| --- | --- | --- | --- | --- | --- | --- | --- | --- | --- | --- | --- | --- |
| CO/N=c1/[nH]cnc2[nH]cnc12 | 2.1 | 1260 µM | 98.9 µM | > 606 µM | 354 µM | 3.6 | 12.7 | – | – | – | – | – |
| Nc1nc2[nH]cnc2/c(=N\O)[nH]1 | 2.7 | 45 µM | 27.8 µM | 16.8 µM | 9.03 µM | 5 | 1.6 | – | – | – | – | – |
| CN(N)c1ncnc2[nH]cnc12 | – | – | 508 µM | 419 µM | 478 µM | – | – | – | – | – | – | – |
| Nc1nc2c(ncn2[C@@H]2O[C@H](CO)[C@@H](O)[C@H]2O)/c(=N\O)[nH]1 | 21.1 | 281 µM | 16 µM | 13.3 µM | 10.8 µM | 25.9 | 17.5 | – | – | – | – | – |
| CON(C)c1ncnc2c1ncn2[C@@H]1O[C@H](CO)[C@@H](O)[C@H]1O | <1 | 15.3 µM | 21.8 µM | 25.2 µM | 12.5 µM | 1.2 | <1 | – | – | – | – | – |
| CN(N)c1ncnc2c1ncn2[C@@H]1O[C@H](CO)[C@@H](O)[C@H]1O | 4.5 | 101 µM | 72.7 µM | 22.5 µM | 35.4 µM | 2.9 | 1.4 | – | – | – | – | – |
| c1ccc(CO/N=c2/[nH]cnc3[nH]cnc23)cc1 | – | – | 400 µM | 352 µM | – | – | – | – | – | – | – | – |
| C=CCO/N=c1/[nH]cnc2c1ncn2[C@@H]1O[C@H](CO)[C@@H](O)[C@H]1O | – | – | 3.31 µM | 34 µM | – | – | – | – | – | – | – | – |
| CCc1nc(N)nc(N)c1-c1ccc(Cl)cc1 [PYRIMETHAMINE] | – | – | – | – | – | – | – | 100% | 100% | – | – | – |
| c1ccc(NNc2ncnc3[nH]cnc23)cc1 | 8.43 | 167 µM | 19.3 µM | 19.8 µM | – | – | 8.64 | – | – | – | – | – |
| OC[C@H]1O[C@@H](n2cnc3c(NNc4ccccc4)ncnc32)[C@H](O)[C@@H]1O | 9.9 | 109 µM | 14.2 µM | 11 µM | – | – | 7.68 | – | – | – | – | – |
| OC[C@H]1O[C@@H](n2cnc3/c(=N\O)[nH]cnc32)[C@H](O)[C@@H]1O | 5.2 | 44.3 µM | 11.6 µM | 8.56 µM | 6.9 µM | 6.4 | 3.8 | – | – | – | – | – |
| NNc1nc(N)nc2c1ncn2[C@@H]1O[C@H](CO)[C@@H](O)[C@H]1O | 112 | 1360 µM | 10.2 µM | 12.2 µM | 10 µM | 136 | 134 | 22.3% | 14% | 43.9% | 26.8% | – |
| OC[C@H]1O[C@@H](n2cnc3/c(=N\OCc4ccccc4)[nH]cnc32)[C@H](O)[C@@H]1O | 62.6 | 889 µM | 13.2 µM | 14.2 µM | – | – | 67.6 | – | – | – | – | – |
| CCN(CC)CCCC(C)Nc1ccnc2cc(Cl)ccc12 (centres undefined) [CHLOROQUINE] | – | 187 µM | – | – | – | – | – | – | – | – | – | 100% |
| NNc1nc(N)nc2[nH]cnc12 | 11.2 | 1000 µM | 189 µM | 89.3 µM | 109 µM | 9.2 | 5.3 | – | – | – | – | – |
| CN(N)c1nc(N)nc2[nH]cnc12 | – | – | > 558 µM | > 558 µM | > 558 µM | – | – | – | – | – | – | – |
| CO/N=c1/[nH]c(N)nc2c1ncn2[C@@H]1O[C@H](CO)[C@@H](O)[C@H]1O | 3.5 | 784 µM | 232 µM | 225 µM | 184 µM | 4.3 | 3.4 | – | – | – | – | – |
| COc1cc([C@@H]2c3cc4c(cc3[C@H](O)[C@H]3COC(=O)[C@H]23)OCO4)cc(OC)c1OC [PODOFILOX] | – | 0.048 µM | – | – | – | – | – | – | – | – | – | – |
| ONc1ncnc2[nH]cnc12 | 267 | 1490 µM | 7.48 µM | 5.57 µM | 10.2 µM | 146 | 199 | 3.9% | 1.8% | – | – | – |
| CN(N)c1nc(N)nc2c1ncn2[C@@H]1O[C@H](CO)[C@@H](O)[C@H]1O | 5008 | 1480 µM | 2.27 µM | 0.29 µM | 3.6 µM | 410 | 533 | 12.3% | 28.3% | 14% | 4.8% | – |
| NNc1ncnc2c1ncn2[C@@H]1O[C@H](CO)[C@@H](O)[C@H]1O | <1 | 2.26 µM | 13.3 µM | 7.92 µM | 7.48 µM | <1 | <1 | – | – | – | – | – |
| Nc1nc2c(ncn2[C@@H]2O[C@H](CO)[C@@H](O)[C@H]2O)/c(=N\OCc2ccccc2)[nH]1 | – | – | 183 µM | 126 µM | – | – | – | – | – | – | – | – |
| CO/N=c1/[nH]cnc2c1ncn2[C@@H]1O[C@H](CO)[C@@H](O)[C@H]1O | <1 | 6.16 µM | 11.4 µM | 9.87 µM | 20.6 µM | <1 | <1 | – | – | – | – | – |
| CO/N=c1/[nH]c(N)nc2[nH]cnc12 | – | – | 428 µM | > 555 µM | 435 µM | – | – | – | – | – | – | – |
| NNc1ncnc2[nH]cnc12 | 2.6 | 49.3 µM | 23.1 µM | 18.8 µM | 22.1 µM | 2.2 | 2.1 | – | – | – | – | – |
| CON(C)c1nc(N)nc2c1ncn2[C@@H]1O[C@H](CO)[C@@H](O)[C@H]1O | – | – | > 306 µM | > 306 µM | > 306 µM | – | – | – | – | – | – | – |
| CON(C)c1ncnc2[nH]cnc12 | – | – | > 613 µM | > 613 µM | > 613 µM | – | – | – | – | – | – | – |
